Activity and inhibition data for 12 compounds are collected here from ChEMBL document CHEMBL2311521, “Design, synthesis, characterization and biological evaluation of novel pyrazole integrated benzophenones” (2013).

Experiment [1] deals with Radical scavenging activity. Put plainly: Antioxidant activity of the compound assessed as DPPH radical scavenging activity at 100 uM after 20 mins. Format: functional. An outline of the steps:
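Sample solution (0.1 mM) was mixed with an equal volume of 0.1 mM DPPH in ethanol. After 20 min at room temperature, DPPH reduction was read as absorbance at 517 nm.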

The subject of experiment [2] is Rattus norvegicus. Put plainly: Antiinflammatory activity in rat assessed as inhibition of carrageenan-induced hind paw edema at 100 mg/kg, po administered 1 hr before carrageenan-challenge measured after 1 hr. Format: functional. An outline of the steps: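 Rats (n = 6 per group) were dosed orally, with the vehicle group given 1% w/v gum acacia at 10 ml/kg p.o. One hour after dosing, 0.1 ml of 1% w/v carrageenan was injected subplantar into the hind paw. Paw volume was measured by plethysmometer volume displacement, immersing the paw to the lateral malleolus, at 1, 3 and 6 h after carrageenan.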
On the technique in general: In the carrageenan paw model, swelling and tenderness develop within hours.

Experiment [3] has as its target T1, Prostaglandin G/H synthase 1 (Ovis aries) (UniProt P05979).
T1 sequence (whole entry): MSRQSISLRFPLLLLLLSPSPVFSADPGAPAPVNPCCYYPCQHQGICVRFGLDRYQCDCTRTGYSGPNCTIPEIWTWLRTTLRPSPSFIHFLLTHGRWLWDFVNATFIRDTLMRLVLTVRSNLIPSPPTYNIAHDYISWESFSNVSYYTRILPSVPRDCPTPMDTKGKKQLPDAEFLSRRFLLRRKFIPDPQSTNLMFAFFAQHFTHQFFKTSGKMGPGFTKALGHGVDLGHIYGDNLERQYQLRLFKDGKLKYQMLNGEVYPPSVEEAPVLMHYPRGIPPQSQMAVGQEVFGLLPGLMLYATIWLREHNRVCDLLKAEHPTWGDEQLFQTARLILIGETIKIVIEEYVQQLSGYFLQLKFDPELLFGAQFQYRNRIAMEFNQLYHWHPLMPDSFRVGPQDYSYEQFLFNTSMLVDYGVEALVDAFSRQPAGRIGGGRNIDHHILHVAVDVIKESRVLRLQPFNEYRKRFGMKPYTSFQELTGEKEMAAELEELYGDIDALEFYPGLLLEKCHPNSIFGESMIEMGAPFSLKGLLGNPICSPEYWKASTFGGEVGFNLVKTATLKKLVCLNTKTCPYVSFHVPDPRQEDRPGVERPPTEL
In words: Inhibition of ovine COX1 peroxidase activity assessed as appearance of oxidized N,N,N,N'-tetramethyl-p-phenylenediamine by colorimetric analysis relative to control. Also on record: concentration or dose not given beside the values. The note with it: concentration not given here. An outline of the steps: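 Colorimetric ovine COX inhibitor screening kit: assay buffer, heme, COX-1 enzyme and sample (0.1 mM), with peroxidase activity read by absorbance at 590 nm. Percent inhibition = (1 − T/C) × 100, where C is the uninhibited well. Determinations were run in duplicate.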

Experiment [4] concerns Rattus norvegicus. In words: Antiinflammatory activity in rat assessed as inhibition of carrageenan-induced hind paw edema at 100 mg/kg, po administered 1 hr before carrageenan-challenge measured after 6 hrs.
The subject of experiment [5] is Rattus norvegicus. Put plainly: Antiinflammatory activity in rat assessed as inhibition of carrageenan-induced hind paw edema at 100 mg/kg, po administered 1 hr before carrageenan-challenge measured after 3 hrs.
Experiment [6] in a line: Antioxidant activity assessed as superoxide radical scavenging activity at 100 uM after 5 mins by NBT reduction assay. Type of experiment: functional. An outline of the steps: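 Superoxide scavenging by NBT reduction in buffer (100 mM, pH 7.4) with NBT and sample (0.1 mM). The reaction was started by adding PMS, incubated 5 min at room temperature, and read by absorbance at 560 nm.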

Experiment [7] can be described thus: Antioxidant activity assessed as hydroxyl radical scavenging activity at 100 uM after 5 mins. Format: functional.

Each structure is given as a SMILES string.

The term inhibition denotes the relative decrease from the control value, in per cent.

Consider `COc1ccc(C(=O)c2c(OC)cc(OC)c(-c3ccnn3C)c2O)cc1`, for which the Activity in experiment [1] came out at 48.9%; in the experiment on Rattus norvegicus [2], 0.89 mL; with Rattus norvegicus [4] it was 0.99 mL; in the experiment with Rattus norvegicus [5], 0.89 mL. In addition, the inhibition in experiment [3] stood at 61.4%.

Consider `O=C1O[C@H]([C@@H](O)CO)C(O)=C1O`, for which the Activity was found to be 78.3% in experiment [6], 81.5% in experiment [1] and 52% in experiment [7].

Consider `COc1ccc2c(c1)c(CC(=O)O)c(C)n2C(=O)c1ccc(Cl)cc1` [INDOMETHACIN], for which the figures for the Activity with Rattus norvegicus [2], in the experiment on Rattus norvegicus [4] and with Rattus norvegicus [5] were 0.86 mL, 0.78 mL and 0.95 mL, respectively.

`COc1cc(OC)c(-c2ccnn2C)c(O)c1C(=O)c1cccc(C(F)(F)F)c1`: the Activity in experiment [1] came to 28%; in the experiment on Rattus norvegicus [2], 0.93 mL; in the experiment with Rattus norvegicus [4], 1.55 mL; with Rattus norvegicus [5], 1.44 mL. For the same compound, the inhibition in experiment [3] was found to be 55.8%.

With `COc1cc(OC)c(-c2ccnn2C)c(O)c1C(=O)c1cccc(F)c1`, the Activity in experiment [1] amounted to 34.5%; with Rattus norvegicus [2], 0.92 mL; in the experiment on Rattus norvegicus [4] it was 1.63 mL; in the experiment with Rattus norvegicus [5] it was 1.2 mL. The inhibition in experiment [3] stood at 61.7%.

In the case of `COc1cc(OC)c(-c2ccnn2C)c(O)c1C(=O)c1ccc(F)cc1F`, the Activity in experiment [1] amounted to 43.6%; with Rattus norvegicus [2], 1.12 mL; with Rattus norvegicus [4] it was 1.17 mL; in the experiment with Rattus norvegicus [5] it was 1.05 mL. Also, the inhibition in experiment [3] came out at 55.8%.

Regarding `COc1cc(OC)c(-c2ccnn2C)c(O)c1C(=O)c1ccccc1F`, the Activity came to 31.5% in experiment [1], 1.1 mL with Rattus norvegicus [2], 0.96 mL in the experiment on Rattus norvegicus [4] and 1.06 mL in the experiment on Rattus norvegicus [5]. Besides, in experiment [3], the inhibition turned out to be 58.3%.

Take `COc1cc(OC)c(-c2ccnn2C)c(O)c1C(=O)c1ccccc1`: the Activity in experiment [1] was found to be 36.2%; with Rattus norvegicus [2] it was 0.81 mL; in the experiment with Rattus norvegicus [4], 1.22 mL; with Rattus norvegicus [5], 1.11 mL. For the same compound, the inhibition in experiment [3] was determined as 57.5%.

Consider `COc1cc(OC)c(-c2ccnn2C)c(O)c1C(=O)c1cccc(Br)c1`, for which the Activity came out at 40.2% in experiment [1], 0.92 mL in the experiment with Rattus norvegicus [2], 0.91 mL with Rattus norvegicus [4] and 1 mL in the experiment with Rattus norvegicus [5]. Also, the inhibition in experiment [3] stood at 59.1%.

For the compound `COc1cc(OC)c(-c2ccnn2C)c(O)c1C(=O)c1ccc(Cl)cc1Cl`, the Activity in experiment [1] worked out at 26.1%; in the experiment with Rattus norvegicus [2], 0.59 mL; in the experiment on Rattus norvegicus [4], 1.62 mL; in the experiment on Rattus norvegicus [5] it was 1.22 mL. Besides, in experiment [3], the inhibition turned out to be 61.7%.

Turning to `COc1cc(OC)c(-c2ccnn2C)c(O)c1C(=O)c1cc(Cl)ccc1Cl`, the Activity in experiment [1] is 31.2%; with Rattus norvegicus [2], 1.01 mL; with Rattus norvegicus [4] it was 1.11 mL; in the experiment on Rattus norvegicus [5] it was 1.1 mL. The inhibition in experiment [3] was determined as 52.4%.

Turning to `COc1cc(OC)c(-c2ccnn2C)c(O)c1C(=O)c1cccc(Cl)c1Cl`, the Activity in experiment [1] was 29.6%; with Rattus norvegicus [2], 0.9 mL; in the experiment on Rattus norvegicus [4], 1.29 mL; with Rattus norvegicus [5], 1.39 mL. Besides, the inhibition in experiment [3] came to 58.3%.
